Results taken from ChEMBL document CHEMBL2331331 (J Med Chem, 2013).
The source made the active and inactive calls. The rule behind the calls is not given here.

What was measured:
[1] = molecular target: RAF proto-oncogene serine/threonine-protein kinase (Homo sapiens, UniProt P04049); experiment: Inhibition of c-RAF (unknown origin)
[2] = system: Raji; experiment: Cytotoxicity against human Raji cells assessed as growth inhibition after 72 hrs by MTT assay
[3] = system: MV4-11; experiment: Induction of apoptosis in FLT3-ITD-positive human MV4-11 cells xenografted in NOD-SCID mouse assessed as increase in apoptotic cells at 10 mg/kg/day, po by TUNEL assay; assay type: functional, organism-based; details: TDE = time-dependent effect
In short: (§1)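 Mice (NOD-SCID) bearing sc MV4-11 tumors given 10 mg/kg/d by oral gavage. Tumors removed after 2–4 days and formalin-fixed. Sections immunostained for Ki67 (proliferation) or p-STAT5, or TUNEL-stained (apoptosis). Imaged by light microscopy and compared with vehicle group.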

[4] = system: Jurkat; experiment: Cytotoxicity against human Jurkat cells assessed as growth inhibition after 72 hrs by MTT assay
[5] = molecular target: Aurora kinase B (Homo sapiens, UniProt Q96GD4); experiment: Inhibition of aurora-B (unknown origin)
Chain of Aurora kinase B (Q96GD4 whole entry): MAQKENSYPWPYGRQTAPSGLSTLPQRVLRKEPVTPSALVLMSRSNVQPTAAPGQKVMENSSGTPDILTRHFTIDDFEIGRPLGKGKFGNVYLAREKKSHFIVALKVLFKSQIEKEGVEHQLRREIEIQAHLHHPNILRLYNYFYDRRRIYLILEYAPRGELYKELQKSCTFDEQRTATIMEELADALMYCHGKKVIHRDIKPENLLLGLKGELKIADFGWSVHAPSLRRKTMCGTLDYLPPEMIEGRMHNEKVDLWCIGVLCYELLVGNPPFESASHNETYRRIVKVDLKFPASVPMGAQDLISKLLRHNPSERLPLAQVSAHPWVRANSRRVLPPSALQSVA

[6] = system: Bel-7402; experiment: Cytotoxicity against human Bel7402 cells assessed as growth inhibition after 72 hrs by MTT assay; details: Bel-7402, 72 h
[7] = system: U-937; experiment: Cytotoxicity against human U937 cells assessed as growth inhibition after 72 hrs by MTT assay; details: U-937, 72 h
[8] = molecular target: Fibroblast growth factor receptor 2 (Homo sapiens, UniProt P21802); experiment: Inhibition of FGFR2 (unknown origin)
Chain of Fibroblast growth factor receptor 2 (P21802 whole entry): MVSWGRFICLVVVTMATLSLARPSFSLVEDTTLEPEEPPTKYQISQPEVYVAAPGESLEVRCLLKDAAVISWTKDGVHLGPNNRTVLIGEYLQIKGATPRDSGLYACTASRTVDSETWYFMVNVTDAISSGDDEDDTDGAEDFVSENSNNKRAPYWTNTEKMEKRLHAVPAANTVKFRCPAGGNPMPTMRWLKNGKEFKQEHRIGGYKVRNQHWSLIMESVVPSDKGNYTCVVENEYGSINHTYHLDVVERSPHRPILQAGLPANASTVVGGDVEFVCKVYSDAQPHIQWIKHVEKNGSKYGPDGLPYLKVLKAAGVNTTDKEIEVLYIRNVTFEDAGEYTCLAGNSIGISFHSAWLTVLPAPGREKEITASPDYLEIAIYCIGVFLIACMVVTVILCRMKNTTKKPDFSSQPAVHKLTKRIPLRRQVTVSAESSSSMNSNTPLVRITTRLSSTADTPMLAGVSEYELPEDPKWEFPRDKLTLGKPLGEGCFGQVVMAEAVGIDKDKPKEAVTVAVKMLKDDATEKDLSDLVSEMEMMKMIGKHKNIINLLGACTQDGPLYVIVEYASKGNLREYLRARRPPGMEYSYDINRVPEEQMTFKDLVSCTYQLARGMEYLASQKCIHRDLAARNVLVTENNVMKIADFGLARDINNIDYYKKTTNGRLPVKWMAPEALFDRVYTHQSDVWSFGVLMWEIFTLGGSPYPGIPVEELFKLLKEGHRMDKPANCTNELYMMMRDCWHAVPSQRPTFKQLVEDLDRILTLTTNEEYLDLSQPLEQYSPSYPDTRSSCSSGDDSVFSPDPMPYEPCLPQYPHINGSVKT

[9] = system: MV4-11; experiment: Antitumor activity against FLT3-ITD-positive human MV4-11 cells xenografted in NOD-SCID mouse assessed as tumor growth inhibition at 10 mg/kg/day, po after 3 days by Ki67 staining-based light microscopic analysis relative to vehicle-treated control; assay type: functional, organism-based; in short: as §1
[10] = system: K562; experiment: Cytotoxicity against human K562 cells assessed as growth inhibition after 72 hrs by MTT assay; details: K562, 72 h
[11] = molecular target: Insulin-like growth factor 1 receptor (Homo sapiens, UniProt P08069); experiment: Inhibition of IGF1R (unknown origin)
[12] = system: MV4-11; experiment: Induction of apoptosis in human MV4-11 cells assessed as early apoptotic cells at 0.03 uM after 24 hrs by annexin V-FITC/propidium iodide staining-based FACS flow cytometric analysis (reference value: 1.61%); assay type: functional
[13] = AUC (0 to 24 hrs) in Sprague-Dawley rat at 10 mg/kg/day, po; assay type: ADME, organism-based; parameters: dose 10 mg/kg/day, time < 24 hr, route oral; details: plasma
[14] = molecular target: Serine/threonine-protein kinase PLK1 (Homo sapiens, UniProt P53350); experiment: Inhibition of PLK1 (unknown origin)
Chain of Serine/threonine-protein kinase PLK1 (P53350 whole entry): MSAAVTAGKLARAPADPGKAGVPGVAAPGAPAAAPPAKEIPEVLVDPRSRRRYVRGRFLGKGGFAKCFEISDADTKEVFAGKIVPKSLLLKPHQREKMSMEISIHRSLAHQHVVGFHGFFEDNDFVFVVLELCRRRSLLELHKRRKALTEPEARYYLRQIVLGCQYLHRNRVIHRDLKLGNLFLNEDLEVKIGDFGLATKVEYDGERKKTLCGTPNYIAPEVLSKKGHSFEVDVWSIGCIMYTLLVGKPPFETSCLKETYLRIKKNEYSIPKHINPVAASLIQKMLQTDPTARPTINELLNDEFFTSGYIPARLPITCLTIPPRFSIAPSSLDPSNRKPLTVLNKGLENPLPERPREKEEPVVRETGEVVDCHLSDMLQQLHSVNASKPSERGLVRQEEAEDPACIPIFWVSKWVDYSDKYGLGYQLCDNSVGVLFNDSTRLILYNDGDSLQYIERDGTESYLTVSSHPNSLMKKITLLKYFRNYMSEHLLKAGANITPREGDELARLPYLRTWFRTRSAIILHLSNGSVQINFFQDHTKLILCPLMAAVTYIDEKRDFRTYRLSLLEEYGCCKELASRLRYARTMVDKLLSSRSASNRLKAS

[15] = Apparent half life in Sprague-Dawley rat at 10 mg/kg/day, po; assay type: ADME, organism-based; parameters: route oral; details: in vivo, read-out: t1/2(app) (converted)
[16] = molecular target: Aurora kinase A (Homo sapiens, UniProt O14965); experiment: Inhibition of aurora-A (unknown origin)
[17] = system: MV4-11; experiment: Induction of apoptosis in human MV4-11 cells assessed as early apoptotic cells at 0.001 uM after 24 hrs by annexin V-FITC/propidium iodide staining-based FACS flow cytometric analysis (reference value: 1.61%); assay type: functional
[18] = system: MV4-11; experiment: Induction of apoptosis in human MV4-11 cells assessed as late apoptotic cells at 0.03 uM after 24 hrs by annexin V-FITC/propidium iodide staining-based FACS flow cytometric analysis (reference value: 4.28%); assay type: functional
[19] = system: HL-60; experiment: Cytotoxicity against human HL60 cells assessed as growth inhibition after 72 hrs by MTT assay; details: HL-60, 72 h
[20] = system: MV4-11; experiment: Induction of apoptosis in human MV4-11 cells after 24 hrs by annexin V-FITC/propidium iodide staining-based FACS flow cytometric analysis; assay type: functional, cell-based
[21] = system: U-266; experiment: Cytotoxicity against human U266 cells assessed as growth inhibition after 72 hrs by MTT assay; details: U-266, 72 h
[22] = system: SMMC-7721; experiment: Cytotoxicity against human SMMC7721 cells assessed as growth inhibition after 72 hrs by MTT assay; details: SMMC-7721, 72 h
[23] = system: MV4-11; experiment: Induction of apoptosis in human MV4-11 cells assessed as early apoptotic cells at 0.1 uM after 24 hrs by annexin V-FITC/propidium iodide staining-based FACS flow cytometric analysis (reference value: 1.61%); assay type: functional
[24] = molecular target: Serine/threonine-protein kinase Chk1 (Homo sapiens, UniProt O14757); experiment: Inhibition of CHEK1 (unknown origin)
[25] = molecular target: Mitogen-activated protein kinase kinase kinase 9 (Homo sapiens, UniProt P80192); experiment: Inhibition of MLK1 (unknown origin)
[26] = system: LoVo; experiment: Cytotoxicity against human LoVo cells assessed as growth inhibition after 72 hrs by MTT assay
[27] = molecular target: Mast/stem cell growth factor receptor Kit (Homo sapiens, UniProt P10721); experiment: Inhibition of c-Kit (unknown origin)
Chain of Mast/stem cell growth factor receptor Kit (P10721 whole entry): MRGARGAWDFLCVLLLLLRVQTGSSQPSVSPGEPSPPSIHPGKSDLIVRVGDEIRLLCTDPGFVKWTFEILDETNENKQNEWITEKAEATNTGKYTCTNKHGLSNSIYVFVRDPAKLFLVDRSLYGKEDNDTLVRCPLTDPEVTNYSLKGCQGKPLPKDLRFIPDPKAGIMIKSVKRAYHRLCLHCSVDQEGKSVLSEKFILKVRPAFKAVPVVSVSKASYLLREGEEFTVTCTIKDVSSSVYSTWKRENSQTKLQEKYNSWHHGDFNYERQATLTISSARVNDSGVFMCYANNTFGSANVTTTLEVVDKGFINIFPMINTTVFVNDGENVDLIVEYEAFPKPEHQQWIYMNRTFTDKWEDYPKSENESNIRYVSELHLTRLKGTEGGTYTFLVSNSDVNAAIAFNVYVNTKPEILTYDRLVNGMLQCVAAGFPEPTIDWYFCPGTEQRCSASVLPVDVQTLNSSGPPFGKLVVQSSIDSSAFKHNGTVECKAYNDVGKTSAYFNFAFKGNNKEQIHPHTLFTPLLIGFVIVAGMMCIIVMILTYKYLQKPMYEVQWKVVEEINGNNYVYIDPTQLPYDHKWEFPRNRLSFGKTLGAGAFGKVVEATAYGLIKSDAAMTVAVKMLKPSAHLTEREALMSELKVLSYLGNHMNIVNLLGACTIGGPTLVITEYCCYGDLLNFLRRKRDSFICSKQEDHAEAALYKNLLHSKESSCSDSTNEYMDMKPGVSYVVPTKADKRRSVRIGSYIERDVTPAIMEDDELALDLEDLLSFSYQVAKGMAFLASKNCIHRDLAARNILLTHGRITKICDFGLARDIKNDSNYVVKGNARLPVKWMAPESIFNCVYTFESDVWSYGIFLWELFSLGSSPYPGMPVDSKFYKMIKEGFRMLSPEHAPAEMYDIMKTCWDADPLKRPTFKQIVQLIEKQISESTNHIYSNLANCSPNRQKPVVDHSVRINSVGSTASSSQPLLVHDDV

[28] = molecular target: Megakaryocyte-associated tyrosine-protein kinase (Homo sapiens, UniProt P42679); experiment: Inhibition of CTK (unknown origin)
Chain of Megakaryocyte-associated tyrosine-protein kinase (P42679 whole entry): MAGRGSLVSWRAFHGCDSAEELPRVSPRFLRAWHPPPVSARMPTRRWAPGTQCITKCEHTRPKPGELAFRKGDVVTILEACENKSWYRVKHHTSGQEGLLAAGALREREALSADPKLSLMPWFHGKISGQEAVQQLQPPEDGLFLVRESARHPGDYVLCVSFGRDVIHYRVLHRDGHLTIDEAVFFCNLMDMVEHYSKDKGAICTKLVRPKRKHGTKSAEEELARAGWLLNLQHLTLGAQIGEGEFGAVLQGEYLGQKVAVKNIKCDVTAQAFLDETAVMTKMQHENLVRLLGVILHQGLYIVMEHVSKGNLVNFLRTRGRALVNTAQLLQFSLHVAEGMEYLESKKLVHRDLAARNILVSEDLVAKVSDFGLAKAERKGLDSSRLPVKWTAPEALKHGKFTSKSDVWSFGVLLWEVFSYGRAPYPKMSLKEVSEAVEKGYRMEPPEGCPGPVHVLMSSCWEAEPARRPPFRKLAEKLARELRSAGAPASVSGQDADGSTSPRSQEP

[29] = molecular target: Receptor tyrosine-protein kinase erbB-2 (Homo sapiens, UniProt P04626); experiment: Inhibition of ERBB2 (unknown origin)
In short: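 Single selected panel of recombinant human protein kinases, screened in vitro. The value reported is the IC50 against each kinase.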

[30] = system: MV4-11; experiment: Induction of apoptosis in human MV4-11 cells assessed as early apoptotic cells at 0.01 uM after 24 hrs by annexin V-FITC/propidium iodide staining-based FACS flow cytometric analysis (reference value: 1.61%); assay type: functional
[31] = molecular target: Vascular endothelial growth factor receptor 2 (Homo sapiens, UniProt P35968); experiment: Inhibition of VEGFR2 (unknown origin)
[32] = molecular target: Serine/threonine-protein kinase PAK 1 (Homo sapiens, UniProt Q13153); experiment: Inhibition of PAK1 (unknown origin)
Chain of Serine/threonine-protein kinase PAK 1 (Q13153 whole entry): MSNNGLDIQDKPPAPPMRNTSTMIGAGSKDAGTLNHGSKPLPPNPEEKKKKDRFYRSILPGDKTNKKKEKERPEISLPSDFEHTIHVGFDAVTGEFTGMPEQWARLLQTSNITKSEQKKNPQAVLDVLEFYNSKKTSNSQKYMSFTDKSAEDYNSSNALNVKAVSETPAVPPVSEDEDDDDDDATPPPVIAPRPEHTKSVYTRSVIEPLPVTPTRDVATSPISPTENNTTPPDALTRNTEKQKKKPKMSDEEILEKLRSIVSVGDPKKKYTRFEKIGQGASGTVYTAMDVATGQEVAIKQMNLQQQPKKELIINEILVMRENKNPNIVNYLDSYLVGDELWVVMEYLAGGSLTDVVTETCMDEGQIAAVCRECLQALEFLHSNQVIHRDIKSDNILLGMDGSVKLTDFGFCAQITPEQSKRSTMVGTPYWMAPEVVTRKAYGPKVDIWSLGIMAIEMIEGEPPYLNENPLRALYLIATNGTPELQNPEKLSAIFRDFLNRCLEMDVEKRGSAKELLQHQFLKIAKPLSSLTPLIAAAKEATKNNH

[33] = Oral bioavailability in Sprague-Dawley rat at 10 mg/kg/day; assay type: ADME, organism-based; details: in vivo
In short: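 Sprague-Dawley rats, five per group, were dosed orally at 10 mg/kg. Plasma was sampled through jugular vein cannulation. Drug levels were measured by liquid–liquid extraction followed by LC–MS.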

[34] = molecular target: Dual specificity mitogen-activated protein kinase kinase 1 (Homo sapiens, UniProt Q02750); experiment: Inhibition of MEK1 (unknown origin)
Chain of Dual specificity mitogen-activated protein kinase kinase 1 (Q02750 whole entry): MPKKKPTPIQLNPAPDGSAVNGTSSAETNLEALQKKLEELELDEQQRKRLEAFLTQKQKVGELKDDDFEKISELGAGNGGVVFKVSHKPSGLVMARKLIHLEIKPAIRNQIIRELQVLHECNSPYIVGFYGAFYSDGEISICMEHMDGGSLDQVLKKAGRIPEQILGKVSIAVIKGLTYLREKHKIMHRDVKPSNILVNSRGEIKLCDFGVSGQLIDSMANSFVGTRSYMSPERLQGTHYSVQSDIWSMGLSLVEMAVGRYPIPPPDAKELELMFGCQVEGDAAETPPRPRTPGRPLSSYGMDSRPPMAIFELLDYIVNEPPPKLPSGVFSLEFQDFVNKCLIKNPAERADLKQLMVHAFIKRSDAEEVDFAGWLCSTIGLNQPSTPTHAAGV

[35] = system: KARPAS-299; experiment: Cytotoxicity against human KARPAS299 cells assessed as growth inhibition after 72 hrs by MTT assay; details: KARPAS-299, 72 h
[36] = system: MKN-45; experiment: Cytotoxicity against human MKN45 cells assessed as growth inhibition after 72 hrs by MTT assay; details: MKN-45, 72 h

Chain of RAF proto-oncogene serine/threonine-protein kinase (P04049 whole entry): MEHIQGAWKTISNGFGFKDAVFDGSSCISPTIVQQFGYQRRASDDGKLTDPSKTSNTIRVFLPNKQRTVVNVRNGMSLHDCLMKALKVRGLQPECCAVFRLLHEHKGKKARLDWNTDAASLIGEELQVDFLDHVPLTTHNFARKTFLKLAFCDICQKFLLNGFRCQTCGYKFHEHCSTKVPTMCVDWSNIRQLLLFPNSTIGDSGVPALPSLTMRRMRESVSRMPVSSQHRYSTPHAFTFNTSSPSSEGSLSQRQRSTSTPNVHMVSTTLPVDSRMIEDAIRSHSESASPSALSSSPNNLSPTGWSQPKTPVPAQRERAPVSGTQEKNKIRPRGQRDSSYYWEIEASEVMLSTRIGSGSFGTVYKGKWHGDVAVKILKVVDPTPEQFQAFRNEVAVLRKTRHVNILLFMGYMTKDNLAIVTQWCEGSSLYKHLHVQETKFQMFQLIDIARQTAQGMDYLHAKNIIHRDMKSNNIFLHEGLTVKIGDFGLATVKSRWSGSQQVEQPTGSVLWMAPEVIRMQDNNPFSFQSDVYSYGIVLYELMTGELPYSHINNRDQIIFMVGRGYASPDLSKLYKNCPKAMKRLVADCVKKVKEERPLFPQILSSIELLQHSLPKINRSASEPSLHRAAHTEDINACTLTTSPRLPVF

IC50 [1]: 0.072 µM
IC50 [5]: > 10 µM
IC50 [8]: 1.81 µM
IC50 [11]: > 10 µM
AUC at 24 h [13]: 319 µg·h/mL
IC50 [14]: > 10 µM
half-life [15]: 12.6 h
IC50 [16]: > 10 µM
IC50 [24]: > 10 µM
IC50 [25]: > 10 µM
IC50 [27]: 0.507 µM
IC50 [28]: > 10 µM
IC50 [29]: > 10 µM
IC50 [31]: 0.012 µM
IC50 [32]: > 10 µM
bioavailability [33]: 66.7%
IC50 [34]: > 10 µM
Compound: O=C(Nc1ccc(Oc2ncnc3[nH]ncc23)cc1)Nc1ccc(Cl)c(C(F)(F)F)c1
IC50 [2]: > 10 µM
Activity [3]: tde
IC50 [4]: 8.72 µM
IC50 [6]: > 10 µM
IC50 [7]: > 10 µM
TGI [9]: Active
IC50 [10]: > 10 µM
Activity [12]: 8.93%
Activity [17]: 4.15%
Activity [18]: 17.8%
IC50 [19]: > 10 µM
Activity [20]: Dose-dependent effect
IC50 [21]: > 10 µM
IC50 [22]: > 10 µM
Activity [23]: 9.96%
IC50 [26]: > 10 µM
Activity [30]: 5.88%
IC50 [35]: > 10 µM
IC50 [36]: 8.23 µM
